Assay outcomes as filed in PubChem.
In the library only some 3.7% were active in any assay of this set; here they are far more common.
hERG protect = hERG rescue from dofetilide block, primary screen, cell-based, CHO-hERG, FluxOR thallium flux, dofetilide IC70; Voltage-gated inwardly rectifying potassium channel KCNH2 (Homo sapiens), Q12809; dofetilide IC70 present; activation (rescue from dofetilide block), less the hit threshold, % at 10 µM; 310,000 tested, 0.51% active; AID 1511, 2009;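 active = activation above the mean of controls blocked by dofetilide plus 5 SD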;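 note: thallium influx through hERG after potassium depolarization seen as dye fluorescence rise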
Target sequence (Q12809 whole entry, looked up): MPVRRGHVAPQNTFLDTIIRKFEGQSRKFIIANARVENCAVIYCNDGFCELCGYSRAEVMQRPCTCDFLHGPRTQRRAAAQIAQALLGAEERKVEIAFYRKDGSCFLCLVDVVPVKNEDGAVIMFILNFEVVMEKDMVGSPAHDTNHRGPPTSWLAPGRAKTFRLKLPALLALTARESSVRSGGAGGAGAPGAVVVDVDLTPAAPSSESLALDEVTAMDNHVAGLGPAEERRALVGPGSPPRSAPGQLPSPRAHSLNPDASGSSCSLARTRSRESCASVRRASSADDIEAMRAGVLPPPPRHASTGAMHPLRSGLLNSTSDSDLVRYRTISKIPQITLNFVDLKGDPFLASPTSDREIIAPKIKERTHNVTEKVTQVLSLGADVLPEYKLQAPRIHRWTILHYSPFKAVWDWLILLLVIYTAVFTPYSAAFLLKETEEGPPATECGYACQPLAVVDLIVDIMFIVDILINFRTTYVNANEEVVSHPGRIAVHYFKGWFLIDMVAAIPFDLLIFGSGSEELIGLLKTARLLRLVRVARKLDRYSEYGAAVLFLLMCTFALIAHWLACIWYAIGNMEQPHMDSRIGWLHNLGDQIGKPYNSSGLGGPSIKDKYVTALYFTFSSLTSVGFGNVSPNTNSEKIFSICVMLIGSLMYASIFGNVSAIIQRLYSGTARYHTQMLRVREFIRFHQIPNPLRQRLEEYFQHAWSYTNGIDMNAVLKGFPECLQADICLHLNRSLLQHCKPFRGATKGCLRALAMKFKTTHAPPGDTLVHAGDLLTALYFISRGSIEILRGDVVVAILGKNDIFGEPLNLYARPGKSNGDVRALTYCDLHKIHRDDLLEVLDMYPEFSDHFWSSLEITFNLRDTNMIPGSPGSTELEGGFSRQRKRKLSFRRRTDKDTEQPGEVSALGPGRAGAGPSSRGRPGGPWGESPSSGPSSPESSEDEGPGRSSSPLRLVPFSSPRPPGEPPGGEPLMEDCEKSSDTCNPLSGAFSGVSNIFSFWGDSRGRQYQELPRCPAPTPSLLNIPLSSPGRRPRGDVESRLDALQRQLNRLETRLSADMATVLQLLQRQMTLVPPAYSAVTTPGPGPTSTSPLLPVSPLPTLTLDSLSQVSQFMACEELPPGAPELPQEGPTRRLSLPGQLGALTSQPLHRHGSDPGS
Kir21 block = inhibitors of mouse Kir2.1 inward-rectifier potassium channel; Inward rectifier potassium channel 2 (Mus musculus), P35561; HEK293-Kir2.1, FluxOR thallium flux fluorescence; stronger effect = lower value; B-score at 10 µM; 310,000 tested, 0.85% active; AID 1672, 2009;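 active = fluorescence ratio B-score at or below minus 3 SD of library scores, with starting-brightness B-score within 2 SD, cut at about -4.2 in these data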;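 note: channel flux triggered by added potassium and thallium sulfate stimulus; B-score of peak minus minimum fluorescence over baseline after thallium stimulus; more negative B-score means stronger Kir2.1 block with less thallium influx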
KCNQ1 act = potentiators or activators of KCNQ1 channel, primary screen, cell-based, thallium flux, high-throughput; Potassium voltage-gated channel subfamily KQT member 1 (Homo sapiens), P51787; B-score at 10 µM; CHO-K1 KCNQ1, thallium flux FluxOR fluorescence; stronger effect = higher value; 310,000 tested, 0.35% active; AID 2648, 2010;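 active = fluorescence ratio B-score, a plate-corrected score, at least three library SD, with initial intensity B-score within 5 SD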
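System: Stable KCNQ1 CHO-K1 line | Incubation: 90 min dye loading and 20 min compound exposure, both at room temperature | Measure: Ratio B score | Medium: Assay buffer for compound exposure, DMSO matched across wells | Compound dosing: Single-concentration screen | Probe or stimulus: K+/Tl+ depolarizing stimulus | Measured by: Kinetic FluxOR fluorescence, 10 s baseline plus 110 s post-stimulus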
KCNQ1 block = inhibitors of human KCNQ1 channel, primary screen, cell-based, thallium flux, high-throughput; Potassium voltage-gated channel subfamily KQT member 1 (Homo sapiens), P51787; CHO-K1 KCNQ1, FluxOR thallium flux fluorescence; stronger effect = higher value; B-score at 10 µM; 310,000 tested, 1.3% active; AID 2642, 2010;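 active = compounds whose thallium flux B-score, printed positive for inhibition, exceeds three library SD while starting fluorescence stays within three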;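 note: channel opened by potassium depolarization with thallium stimulus after 20 min compound exposure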
KCNK9 block = KCNK9 potassium channel inhibitors, primary screen, HEK293 cells, thallium flux; 310,000 tested, 1.2% active; AID 488922, 2010; FluxOR thallium flux fluorescence; stronger effect = lower value; Potassium channel subfamily K member 9 (Homo sapiens), Q9NPC2; B-score at 10 µM;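 active = ratio B-score over 3 SD below the library mean, with starting fluorescence within 5 SD of its mean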;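 note: negative B-score means less thallium flux so channel inhibition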
KCNK3 block = human KCNK3 channel inhibitors, primary screen, CHO cells, FluxOR thallium flux, B-score; B-score at 10 µM; FluxOR fluorescence; stronger effect = lower value; 340,000 tested, 0.84% active; Potassium channel subfamily K member 3 (Homo sapiens), O14649;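 active = B-score under library mean minus 4 SD, starting fluorescence ratio at most library mean plus 5 SD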;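 note: more negative B-score means stronger inhibition of thallium flux through KCNK3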
KCNK9 block conf = KCNK9 potassium channel inhibitors, confirmation, HEK293 cells, thallium flux, duplicate | 4,900 tested, 43% active | AID 492992, 2010 | FluxOR thallium flux fluorescence | shares compounds with KCNK9 block | inhibition, % at 10 µM;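 active = thallium signal inhibited by more than 5 SD of the compound-free buffer control wells, on both duplicate plates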;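 note: 0% = assay buffer control wells without compound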
Kir21 sel = mouse Kir2.1 channel inhibition, confirmation, selectivity assay for KCNK9 modulator project, cell-based, HEK293, thallium flux; shares compounds with KCNK9 block; Kir2.1 cells, FluxOR thallium flux fluorescence; 4,900 tested, 4% active; inhibition, % at 10 µM; AID 492993, 2010;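 active = thallium signal drop more than 5 SD beyond the mean of the no-compound control wells, seen in both duplicate plates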;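 note: signal is fluorescence rise after thallium addition divided by baseline fluorescence; plate controls were assay buffer only for no effect and full block by chlorpromazine control for full effect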
HEK293 Tl ctr = thallium flux in non-induced HEK293 cells, confirmation, counter-screen for KCNK9 inhibitor project, cell-based, second counter screen, non-induced KCNK9-HEK293; shares compounds with KCNK9 block; FluxOR thallium flux; inhibition, % at 10 µM; 4,900 tested, 40% active; AID 492997, 2010;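 active = thallium signal drop beyond 5 SD of the untreated control mean, on both duplicate plates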;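 note: plate controls were buffer only IC0 wells for no effect and SID17386958 at its maximal inhibitory level for full effect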
KCNK3 inh conf = retest of human KCNK3 channel inhibitors, confirmation, CHO cells, FluxOR thallium flux, triplicate; ratio percent of control, % at 10 µM; shares compounds with KCNK3 block; 2,400 tested, 99% active; FluxOR fluorescence; 0% buffer, 100% carvedilol maximal block;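 active = ratio percent of control, averaged over triplicates, above buffer control mean plus 5 SD, cut at about 64% in these data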;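 note: ratio is the fluorescence rise from min to max over baseline after thallium stimulus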
KCNK3 uninduced = thallium flux inhibition in non-induced cells, primary screen, counter-screen for KCNK3 inhibitor project, cell-based, non-induced KCNK3 line, FluxOR thallium, triplicate. shares compounds with KCNK3 block. 2,400 tested, 40% active. thallium flux ratio (lower = more inhibition) at 10 µM. non-induced KCNK3 parental cells; stronger effect = lower value;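 active = thallium flux ratio, averaged over three wells, more than 5 SD below the buffer control mean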;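 note: host cells are CHO cells without KCNK3 induction; ratio is peak minus trough fluorescence over baseline then normalized to buffer controls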
An asterisk follows results filed as active; i = inactive; / = no result given.

SMILES	hERG protect	Kir21 block	KCNQ1 act	KCNQ1 block	KCNK9 block	KCNK3 block	KCNK9 block conf	Kir21 sel	HEK293 Tl ctr	others
COc1cc(CN2CCN(c3cc(C)ccc3C)CC2)ccc1O	-13	-1.6	i	i	i	i	i	i	i
FC(F)(F)c1ccc2c(c1)NP(=S)(N1CCOCC1)c1nccn1-2 (stereo unspecified)	-6	-1.1	i	i	i	i	/	/	/
Cc1ccc(-c2cc(-c3ccccc3)cc(-c3ccccc3)[n+]2-c2ccccc2)cc1	-46	-9.7*	i	i	-9.2*	i	75%*	79%*	34%*
COc1ccccc1CN1CCN(C(=O)COc2cccc(C)c2)CC1	-6	0.75	i	i	i	i	/	/	/
Cc1ccc(CN2CCCN(Cc3ccccc3C)S2(=O)=O)cc1	4	-1.9	i	i	-6.8*	-10*	/	/	/	KCNK3 inh conf=121*;KCNK3 uninduced=i
N#CC(C#N)=Cc1ccc(-c2ccccc2F)o1	/	/	/	/	/	i	/	/	/
COc1ccccc1CN1CCN(C(=O)COc2ccc3ccccc3c2)CC1	-5	-6.2	i	i	i	i	i	33%*	i
Cc1ccc(-c2cc(-c3ccc(C)cc3)[n+](-c3ccccc3)c(-c3ccc(C)cc3)c2)cc1	-39	-12*	i	9*	-19*	-18*	76%*	84%*	i
O=C(NCc1ccccc1)c1cccn(Cc2ccccc2)c1=O	-12	-0.56	i	i	i	-9.8*	/	/	/	KCNK3 inh conf=108*;KCNK3 uninduced=i
c1ccc(CCCN2CCN(CCOC(c3ccccc3)c3ccccc3)CC2)cc1	-17	-2.2	i	i	i	i	i	i	i
Oc1cc2c(cc1CN1CCN(c3ccc(F)cc3)CC1)OCO2	-9	0.21	i	i	i	i	/	/	/
COc1ccc(C2=NCC(=O)N(CC(=O)NCc3ccco3)c3sc4c(c32)CCCC4)cc1	-6	0.88	i	i	i	-8.9*	/	/	/	KCNK3 inh conf=104*;KCNK3 uninduced=i
COC(=O)C1=C(c2ccc(F)cc2F)C[C@@H]2CC[C@H]1N2C(=O)NCc1ccco1	/	/	/	/	/	i	/	/	/
COc1ccc(C(=O)Oc2cccc3cccnc23)cc1S(=O)(=O)N1CCOCC1	-15	0.8	i	i	i	i	/	/	/
O=C(O)c1cccc2c1NC(c1cccc([N+](=O)[O-])c1)C1CC(Sc3ccccc3[N+](=O)[O-])C(Cl)C21 (stereo unspecified)	-3	0.11	16*	i	i	i	i	i	i
Cc1ccc(-c2cc(-c3ccc(C)cc3)[n+](C)o2)cc1	-24	2.3	i	i	i	i	/	/	/
O=[N+]([O-])c1ccc(-c2ccccc2)c([As](=O)(O)O)c1	-10	-1.2	i	i	i	i	/	/	/
Clc1ccc(C(Cn2ccnc2)OCc2csc3c(Cl)cccc23)c(Cl)c1 (stereo unspecified)	/	/	/	/	/	-12*	/	/	/	KCNK3 inh conf=105*;KCNK3 uninduced=0.16*
C[C@]12CCC(=O)C=C1C=CC1C2CC[C@]2(C)C(=O)CCC12 (stereo partly specified)	/	/	/	/	/	i	/	/	/
CC(=O)c1cc(C#N)c(N2CCN(C)CC2)nc1C	-4	-0.02	i	i	i	i	/	/	/
Brc1cc2c(cc1CN1CCN(c3ccccc3)CC1)OCCO2	-4	-0.15	i	i	i	i	i	i	i
CCc1ccc(NC2=NCCCS2)cc1	-10	-1.2	i	i	i	i	/	/	/
O=C(NC12CC3CC(CC(C3)C1)C2)OC1CN2CCC1CC2 (stereo unspecified)	-5	-0.63	i	i	i	i	/	/	/
COP(=O)(OC)/C(C=O)=N/Nc1ccc([N+](=O)[O-])cc1	-1	1.2	i	i	i	i	/	/	/
Cc1nn(Cc2ccccc2Cl)c(Cl)c1C(=O)OCC(=O)NC(=O)NC1CCCCC1	-8	0.91	i	i	i	i	i	i	i
SMILES	hERG protect	Kir21 block	KCNQ1 act	KCNQ1 block	KCNK9 block	KCNK3 block	KCNK9 block conf	Kir21 sel	HEK293 Tl ctr	others
CCCCN(Cc1ccccc1)C1CCN(CCc2ccccc2)CC1	-8	-0.39	i	i	i	i	i	i	i
C=CC(=O)NCNC(=O)C=C	/	/	/	/	/	i	/	/	/
CC[C@H]1C2C[C@H]3[C@@H]4N(C)c5ccccc5C45C[C@H](C2[C@H]5O)N3[C@@H]1O (stereo partly specified)	/	/	/	/	/	i	/	/	/
CCOc1ccc(-c2c(C)n(-c3ccc(OCC)cc3)c3[n+]2CCCCC3)cc1	-18	-10*	i	9*	-10*	i	44%*	33%*	i
CNC(=O)c1cccn(Cc2ccc(C(F)(F)F)cc2)c1=O	-2	0.15	i	i	i	i	/	/	/
CC(=O)N1CC(=O)Nc2ccc(Br)cc2C1c1ccc(F)cc1 (stereo unspecified)	-5	0.59	i	i	i	i	/	/	/
CSc1ccc(CN2CCN(c3ccccc3C)CC2)cc1	-10	-1.5	i	i	i	i	i	i	i
CC1=Nc2ccccc2/C1=C/c1c(O)[nH]c(=O)[nH]c1=O	-2	0.48	i	i	i	i	/	/	/
